The values below come from ChEMBL document CHEMBL1122715, “beta-Lapachone: synthesis of derivatives and activities in tumor models” (1984).

Test [1] concerns Avian myeloblastosis virus. The experiment in a line: In vitro inhibition of RNA dependent DNA polymerase of Avian myeloblastosis virus (AMV). Format: functional. As to conditions: read-out: ED50. The method in brief: (§1)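 Reverse transcriptase activity assayed with poly(rA)·oligo(dT) or poly(rC)·oligo(dG) template-primer (20 μg/mL) and [³H]dTTP or [³H]dGTP substrate (20 μM, […]); inhibition read as loss of labelled nucleotide incorporation.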

For test [2], the system named is Mus musculus. The experiment in a line: Maximum tolerated dose (MTD, po) in uninfected NMRI mice.
The subject of test [3] is Rauscher murine leukemia virus. The experiment in a line: In vitro inhibition of RNA dependent DNA polymerase of Rauscher leukemia virus (RLV). Format: functional. Conditions: read-out: ED50. The method in brief: as §1

Molecules are shown by their SMILES. Converted amounts (≈) assume the structure as drawn.

On to `O=C1C(=O)c2ccccc2C2=C1CCC1(CCCC1)O2`, for which the EC50 in test [1] was determined as 3 µg/mL (≈ 11.2 µM). Moreover, the MTD – broadly, the largest dose that counted as tolerated – in test [2] is over 2500 mg/kg.

In the case of `O=C1C(=O)c2ccccc2C2=C1CCC1(CCCCC1)O2`, the EC50 in test [1] was 3 µg/mL (≈ 10.6 µM). In test [2], this molecule yielded an MTD of over 2500 mg/kg.

Regarding `Cc1ccc2c(c1)C(=O)C(=O)C1=C2OC(C)(C)CC1`, the MTD in test [2] was over 2500 mg/kg.

`CC1(C)CCC2=C(O1)c1ccc(Cl)cc1C(=O)C2=O` came in with an MTD in test [2] of over 2500 mg/kg.

As for `CC1(c2ccccc2)CCC2=C(O1)c1ccccc1C(=O)C2=O` (stereo unspecified), the EC50 in test [1] and in test [3] was 2 µg/mL (≈ 6.57 µM) in each case. This molecule gave an MTD in test [2] of over 2500 mg/kg.

Consider `CCC1(CC)CCC2=C(O1)c1ccccc1C(=O)C2=O`, for which the EC50 in test [1] stood at 2 µg/mL (≈ 7.4 µM). The molecule also registered a maximal tolerated dose (MTD) in test [2] of 2500 mg/kg.

As to `O=C1C(=O)c2ccccc2C2=C1CCC1(CCCCCC1)O2`, the EC50 in test [1] came out at 15 µg/mL (≈ 50.6 µM).

With `O=C1C(=O)c2ccccc2C2=C1CCC(c1ccccc1)O2` (stereo unspecified), the EC50 in test [1] is under 2 µg/mL. In test [2], this molecule had a maximum tolerated dose (MTD) of over 2500 mg/kg.

With `COc1cc2c(cc1OC)C1=C(CCC(C)(C)O1)C(=O)C2=O`, the EC50 in test [1] turned out to be 5 µg/mL (≈ 16.5 µM). For the same molecule, the MTD in test [2] is over 1250 mg/kg.

Take `CCC1(C)CCC2=C(O1)c1ccccc1C(=O)C2=O` (stereo unspecified): the EC50 in test [1] was under 2 µg/mL. This molecule showed an MTD in test [2] of 125 mg/kg.

As to `CC1(C)CCC2=C(O1)c1ccccc1C(=O)C2=O` [LAPACHONE], the EC50 in test [1] and in test [3] was under 2 µg/mL each time. Besides, the MTD in test [2] was found to be 1250 mg/kg.
